Calls of active or inactive are those of the source. The calls are words filed in the database; no cut-off is given here.
Assays:
[1] = system: Vibrio cholerae; test: Inhibition of Vibrio cholerae recombinant MARTX toxin (3391-3650) cysteine protease domain autoprocessing assessed as concentration of InsP6 required to activate half maximal cleavage of the enzyme at 10 uM by Coomassie staining based SDS-PAGE method
Procedure, shortened: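 N-terminally His6-tagged CPD (aa 3391–3650, 1 µM) in 60 mM NaCl, 20 mM Tris pH 7.5, 250 mM sucrose was pretreated with 10 µM inhibitor for 30 min at room temperature. InsP6 was added across a concentration range, followed by 1 h at 37°C. Samples were run on SDS-PAGE with Coomassie staining and densitometry. Cleaved/total fraction was plotted against InsP6 and fitted with a Michaelis-Menten function to give AC50(I). Triplicates.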

[2] = system: Vibrio cholerae; test: Inhibition of Vibrio cholerae recombinant MARTX toxin (3391-3650) cysteine protease domain autoprocessing assessed as reduction of GTPgamma-S-induced activation of protease activity at 100 uM after 15 mins by Coomassie staining based SDS-PAGE method
Procedure, shortened: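 His6-tagged CPD (aa 3391–3650, 1 µM) in 60 mM NaCl, 20 mM Tris pH 7.5, 250 mM sucrose was preincubated with 100 µM inhibitor (30 min at room temperature per Methods; 15 min per legend). GTPγS was then added to 200 µM final to trigger autoprocessing, 2 h at 37°C. Read-out was 15% SDS-PAGE with Coomassie staining. Screen run in triplicate; hits confirmed in a secondary screen.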

[3] = system: Vibrio cholerae; test: Inhibition of MARTX toxin cysteine protease domain autoprocessing at Leu3441 residue in wild type Vibrio cholerae at 100 uM by Western blot
Procedure, shortened: (§1)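 Culture supernatants were TCA-precipitated and resolved by SDS-PAGE. Western blot with a polyclonal anti-CPD antibody read out MARTX_Vc processing, seen as accumulation of unprocessed toxin (~460 kDa) compared with untreated wild-type supernatants.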

[4] = system: HFF; test: Inhibition of Vibrio cholerae MARTX toxin cysteine protease domain autoprocessing assessed as assessed as reduction in actin cross linking in HFF cells at 50 uM pretreated for 15 before Vibrio cholerae supernatants addition by Western blot; type: cell-based
[5] = system: Vibrio cholerae; test: Inhibition of MARTX toxin cysteine protease domain autoprocessing at Leu3099 residue in wild type Vibrio cholerae at >50 uM by Western blot; procedure, shortened: as §1
[6] = system: HFF; test: Inhibition of MARTX toxin cysteine protease domain autoprocessing in Vibrio cholerae assessed as assessed as reduction in actin cross linking in HFF cells exposed to Vibrio cholerae supernatants pretreated at 50 uM for 15 mins by Western blot; type: cell-based
[7] = system: Vibrio cholerae; test: Inhibition of MARTX toxin cysteine protease domain autoprocessing in wild type Vibrio cholerae by Western blot; procedure, shortened: as §1

SMILES: CC(C)C[C@H](NC(=O)OCc1ccccc1)C(=O)N[C@@H](CC(C)C)C(=O)NN(CC(C)C)C(=O)[C@H]1O[C@@H]1C(=O)O
- Activity [1]: 158 nM
- inhibition [2]: Active

SMILES: CCOC(=O)[C@H]1O[C@@H]1C(=O)N(CC(C)C)NC(=O)[C@H](CC(C)C)NC(=O)[C@H](CC(C)C)NC(=O)OCc1ccccc1 (stereo in doubt; 9)
- Activity [1]: 74 nM
- inhibition [2]: Active

SMILES: CCOC(=O)[C@H]1O[C@@H]1C(=O)N(CC(C)C)NC(=O)[C@H](CC(C)C)NC(=O)[C@H](CC(C)C)NC(=O)OCc1ccccc1 (stereo in doubt; 7)
- inhibition [3]: inactive
- inhibition [4]: Active
- inhibition [5]: Active
- Activity [1]: 457 nM
- inhibition [6]: Active
- inhibition [2]: Active
- inhibition [7]: Dose-dependent effect

SMILES: CCOC(=O)[C@H]1O[C@@H]1C(=O)N(CC(C)C)NC(=O)[C@H](CC(C)C)NC(C)=O
- Activity [1]: 21 nM
- inhibition [2]: Active

SMILES: Cc1cccc(C)c1C(=O)OCC(=O)[C@H](CC(C)C)NC(=O)[C@H](C)NC(=O)[C@H](CCC(=O)O)NC(=O)OCc1ccccc1
- inhibition [3]: inactive
- inhibition [4]: inactive
- inhibition [5]: Active
- Activity [1]: 529 nM
- inhibition [6]: Active
- inhibition [2]: Active
- inhibition [7]: Dose-dependent effect

SMILES: CCOC(=O)[C@@H]1O[C@H]1C(=O)N(CC(C)C)NC(=O)[C@H](CC(C)C)NC(=O)[C@H](CC(C)C)NC(=O)OCc1ccccc1
- Activity [1]: 5.2 nM
- inhibition [2]: Active

SMILES: Cc1cccc(C)c1C(=O)OCC(=O)[C@H](CC(C)C)NC(=O)[C@H](C)NC(=O)[C@H](CCC(=O)O)NC(=O)[C@H](CCCCN)NC(=O)OCc1ccccc1
- Activity [1]: 290 nM
- inhibition [2]: Active

SMILES: Cc1cccc(C)c1C(=O)OCC(=O)[C@H](CC(C)C)NC(=O)[C@H](C)NC(=O)OCc1ccccc1
- Activity [1]: 187 nM
- inhibition [2]: Active

SMILES: CCOC(=O)[C@H]1O[C@@H]1C(=O)N(CC(C)C)NC(=O)[C@H](CC(C)C)NC(=O)OCc1ccccc1
- Activity [1]: 11 nM
- inhibition [2]: Active

SMILES: CCOC(=O)[C@@H]1O[C@H]1C(=O)N(CC(C)C)NC(=O)OCc1ccccc1 (relative stereo)
- Activity [1]: 1.1 nM
- inhibition [2]: Active

Source: ChEMBL document CHEMBL1212721, “Mechanistic and structural insights into the proteolytic activation of Vibrio cholerae MARTX toxin” (Nat Chem Biol, 2009)
